Experimental data pooled from the literature.
Protocols differ between the studies behind these lines.
Observed: cell growth or viability

Compound | cell line | method | tested at | time | endpoint | value
COC(=O)[C@]1(O)C[C@@H](O)[C@@H](O)[C@H](OC(=O)/C=C/c2ccc(O)c(O)c2)C1 | HEp-2 | WST-1 |  |  | IC50 | 21.2 µM
C=C1C(=O)O[C@H]2[C@H]1CC/C(C)=C/CC[C@@]1(C)O[C@@H]21 | THP-1 | ATP luminescence |  | 17 h | IC50 | 8.89 µM
CC(=O)O[C@@H]1c2c(ccc3ccc(=O)oc23)OC(C)(C)[C@@H]1OC(=O)C1(C)OC1C (stereo partly drawn) | MCF7 | WST-1 |  |  | IC50 | 25.1 µM
C[C@H]1[C@H](C)CC[C@]2(C(=O)O)CC[C@]3(C)C(=CC[C@@H]4[C@@]5(C)CC[C@H](O)C(C)(C)[C@@H]5CC[C@]43C)[C@H]12 | WS1 |  |  | 48 h | IC50 | 14 µM
C[C@@H]1O[C@@H](OC[C@H]2O[C@@H](Oc3c(-c4ccc(O)c(O)c4)oc4cc(O)cc(O)c4c3=O)[C@H](O)[C@@H](O)[C@@H]2O)[C@H](O)[C@H](O)[C@H]1O | TZM-bl | MTT |  | 48 h | CC50 | > 250 µg/mL
CC[C@H](C)C(=O)O[C@H]1C[C@@H](C)C=C2C=C[C@H](C)[C@H](CC[C@@H]3C[C@@H](O)CC(=O)O3)[C@H]21 | SW-620 | SRB |  | 72 h | IC50 | 0.08 µM
c1cc(CN2CCCNCCNCCCNCC2)ccc1CN1CCCNCCNCCCNCC1 | TZM-bl |  |  |  | CC50 | > 1 µM
O=c1oc2c(O)c(O)cc3c(=O)oc4c(O)c(O)cc1c4c23 | TZM-bl | MTT |  | 48 h | CC50 | 469 µg/mL
COc1cccc2c1C(=O)c1c(O)c3c(c(O)c1C2=O)C[C@@](O)(C(=O)CO)C[C@@H]3O[C@H]1C[C@H](N)[C@H](O)[C@H](C)O1 | MCF7 | MTT | 25 µM | 48 h | viability | 16%
C=C(C)[C@H](CCC(C)(C)O)Cc1c(O)cc(OC)c2c1O[C@H](c1ccc(O)cc1O)CC2=O | MCF7 | MTT |  | 48 h | IC50 | > 100 µM
O=[N+]([O-])c1ccc(-c2nc3cccc(O)c3[nH]2)o1 | HEp-2 | resazurin |  | 72 h | CC50 | 31.6 µM
C=C(C)C(CC=C(C)C)Cc1c(O)cc(OC)c2c1O[C@H](c1ccc(O)cc1O)CC2=O (single isomer, unassigned; (-)) | MCF7 | MTT |  |  | IC50 | 23.2 µM
CSc1ccc(OCc2ncc([N+](=O)[O-])n2C)cc1 | THP-1 | MTT |  | 72 h | CC50 | > 62.5 µM
O=[N+]([O-])c1ccc(-c2nc3cc(Cl)ccc3[nH]2)o1 | HEp-2 | resazurin |  | 72 h | CC50 | 5 µM
CC(=O)OC1c2c(ccc3ccc(=O)oc23)OC(C)(C)C1OC(=O)C(C)(O)C(C)O (stereo not drawn) | HEp-2 | WST-1 |  |  | IC50 | 11.3 µM
